Results published in ChEMBL document CHEMBL3580648, “Dimeric Abietane Diterpenoids and Sesquiterpenoid Lactones from Teucrium viscidum” (J Nat Prod, 2015).
Where a name gives a salt, the structure may show the parent alone.

Assays:
HepG2 = test: Cytotoxic activity against human HepG2 cells by MTT method; format: functional, cell-based
Method in brief: (§1)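 MTT assay on the cancer cell line. IC50 taken as the concentration that cuts absorbance to 50% of control. Values are means of three independent experiments.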

[1] = Cytotoxic activity against human BGC823 cells by MTT method; format: functional, cell-based; details: BGC-823; method in brief: as §1
HCT-116 = test: Cytotoxic activity against human HCT116 cells by MTT method; format: functional, cell-based; method in brief: as §1
HeLa = test: Cytotoxic activity against human HeLa cells by MTT method; format: functional, cell-based; method in brief: as §1
[2] = Inhibition of Saccharomyces cerevisiae alpha-glucosidase pre-incubated for 10 mins at 25 degC before addition of p-nitrophenyl-alpha-D-glucopyranoside substrate by UV absorption based assay
Method in brief: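 Yeast α-glucosidase at 1.0 U/mL in 0.1 M K3PO4 buffer, pH 6.9, mixed with test compound in DMSO. Preincubated 10 min at 25 °C, then started with PNPG (5.0 mM solution in the same buffer). A405 was read at once and again after 5 min at 25 °C. ΔA was compared with a DMSO control to give % inhibition and IC50, as means of three independent experiments.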

[3] = Cytotoxic activity against human H460 cells by MTT method; format: functional, cell-based; details: NCI-H460; method in brief: as §1

| Structure (SMILES) | IC50 [2] [µM] | IC50 (HepG2) [µM] | IC50 [1] [µM] | IC50 (HCT-116) [µM] | IC50 (HeLa) [µM] | IC50 [3] [µM] |
| --- | --- | --- | --- | --- | --- | --- |
| CC(C)C1=CC2=C(C(=O)C1=O)[C@]13CO[C@H]2C[C@H]1C(C)(C)C[C@H](O)C3 | > 1000 | > 10 | > 10 | 7.3 | > 10 | > 10 |
| CC(C)C1=C[C@]23Oc4c(C(C)C)cc5c(c4O[C@@]2(C(=O)C1=O)C12COC3C[C@H]1C(C)(C)C[C@H](O)C2)C12COC5C[C@H]1C(C)(C)C[C@H](O)C2 (stereo not given in full) | > 1000 | 5.2 | 4.8 | 6.3 | 5.2 | 8.5 |
| CC(C)c1cc2c(c(O)c1O)[C@]13CO[C@H]2C[C@H]1C(C)(C)C[C@H](O)C3 | > 1000 | > 10 | > 10 | > 10 | > 10 | > 10 |
| CC(C)C1=C[C@@]23Oc4c(C(C)C)cc5c(c4O[C@]2(C(=O)C1=O)C12COC3C[C@H]1C(C)(C)C[C@H](O)C2)C12COC5C[C@H]1C(C)(C)C[C@H](O)C2 (stereo not given in full) | > 1000 | > 10 | > 10 | > 10 | > 10 | > 10 |
| CC1=C2C[C@@H]3[C@@H](C)[C@@H](O)C[C@@H](O)[C@@]3(C)C[C@@]2(O)OC1=O | > 1000 | > 10 | > 10 | > 10 | > 10 | > 10 |
| C[C@H]1O[C@H](O[C@H]2[C@H](O)[C@@H](O)[C@@H](O[C@H]3[C@H](O)[C@@H](O)C(O)O[C@@H]3CO)O[C@@H]2CO)[C@H](O)[C@@H](O)[C@@H]1N[C@H]1C=C(CO)[C@@H](O)[C@H](O)[C@H]1O (stereo not given in full) [ACARBOSE] | 169 |  |  |  |  |  |
| COc1cccc2c1C(=O)c1c(O)c3c(c(O)c1C2=O)C[C@@](O)(C(=O)CO)C[C@@H]3O[C@H]1C[C@H](N)[C@H](O)[C@H](C)O1 [DOXORUBICIN HYDROCHLORIDE] |  | 0.24 | 0.76 |  | 0.72 | 0.24 |

More lines, main results first:

| IC50 [2] [µM] | Structure (SMILES) | IC50 (HepG2) [µM] | IC50 [1] [µM] | IC50 (HCT-116) [µM] | IC50 (HeLa) [µM] | IC50 [3] [µM] |
| --- | --- | --- | --- | --- | --- | --- |
| > 1000 | CC(=O)O[C@H]1C[C@@H](O)[C@@]2(C)C[C@@]3(O)OC(=O)C(C)=C3C[C@@H]2[C@H]1C | > 10 | > 10 | > 10 | > 10 | > 10 |
| > 1000 | CC(=O)O[C@@H]1C[C@H](O)[C@H](C)[C@H]2CC3=C(C)C(=O)O[C@]3(O)C[C@@]21C | > 10 | > 10 | > 10 | > 10 | > 10 |
| > 1000 | CC(=O)O[C@@H]1C(=O)C=C(C)[C@@H]2CC3=C(C)C(=O)O[C@@]3(O)C[C@@]12C | > 10 | > 10 | > 10 | > 10 | > 10 |
| 568 | CC1=CC(=O)[C@@H](O)[C@]2(C)C[C@]3(O)OC(=O)C(C)=C3C[C@@H]12 | > 10 | > 10 | > 10 | > 10 | > 10 |
| 300 | CC(=O)O[C@@H]1C(=O)C=C(C)[C@]2(O)CC3=C(C)C(=O)O[C@@]3(O)C[C@@]12C | > 10 | > 10 | > 10 | > 10 | > 10 |
